Laboratory results from ChEMBL document CHEMBL1799943, “1-(5-Carboxyindol-1-yl)propan-2-one inhibitors of human cytosolic phospholipase A2α: effect of substituents in position 3 of the indole scaffold on inhibitory potency, metabolic stability, solubility, and bioavailability” (J Med Chem, 2010).

Columns and labels:
Intestine [1] = experiment: Drug level in C57Bl6 mouse intestine assessed per gut at 100 mg/kg, po after 2 hrs by HPLC analysis in presence of Helix pomatia beta-glucuronidase HP2; assay type: ADME, organism-based; set-up: dose 100 mg/kg, route oral; details: in vivo
[2] = Drug level in C57Bl6 mouse plasma at 100 mg/kg, po after 1 hr by HPLC analysis; assay type: ADME, organism-based; set-up: dose 100 mg/kg, route oral
Summary of the method: (§1)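 Male/female unspecified C57Bl6 mice (n = 3) got a single 100 mg/kg oral gavage dose as a suspension in 1% aqueous methylcellulose (8 μL/g). Blood was drawn at 1 and 2 h and centrifuged at 3000g for 20 min. Plasma was mixed with pH 7.4 PBS and acetonitrile, left 5 min at room temperature and spun at 2000g for 15 min. Supernatant went to reversed-phase C18 HPLC-UV for parent and alcohol metabolite.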

Intestine [3] = experiment: Drug level in C57Bl6 mouse intestine assessed as 3-(5-Carboxypentanoyl)-1-[2-hydroxy-3-(4-octylphenoxy)propyl]indole-5-carboxylic acid level assessed per gut at 100 mg/kg, po after 2 hrs by HPLC analysis in presence of Helix pomatia beta-glucuronidase HP2; assay type: ADME, organism-based; set-up: dose 100 mg/kg, route oral; details: in vivo
[4] = Drug level in C57Bl6 mouse plasma at 100 mg/kg, po after 2 hrs by HPLC analysis; assay type: ADME, organism-based; set-up: dose 100 mg/kg, route oral; summary of the method: as §1
[5] = Metabolic stability in rat liver microsomes assessed as compound remaining after 30 mins by UV-reverse phase HPLC analysis; assay type: ADME, Microsome; details: read-out: Stability
[6] = Partition coefficient, log P of the compound by reverse phase HPLC analysis; assay type: physicochemical; details: octanol/water
Summary of the method: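 log P estimated from reversed-phase HPLC retention times of each compound's ketone form.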

Plasma [7] = experiment: Drug level in C57Bl6 mouse plasma assessed as 3-(5-carboxypentanoyl)-1-(2-hydroxy-3-(4-octylphenoxy)propyl)-1H-indole-5-carboxylic acid at 100 mg/kg, po after 1 hr by HPLC analysis; assay type: ADME, organism-based; set-up: dose 100 mg/kg, route oral; details: in vivo; summary of the method: as §1
[8] = Drug level in C57Bl6 mouse bile at 100 mg/kg, po after 2 hrs by HPLC analysis; assay type: ADME, organism-based; set-up: dose 100 mg/kg, route oral; details: read-out: Drug uptake
Summary of the method: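 Mice (C57Bl6, n = 3) were dosed orally by gavage at 100 mg/kg in 1% methylcellulose and killed 2 h later for bile collection. For direct measurement, bile was diluted in pH 7.4 PBS with equal acetonitrile. Alternatively, bile in pH 5.5 PBS was digested with Helix pomatia β-glucuronidase HP-2 at 60 °C for 1 h, then acetonitrile was added. Both were centrifuged at 2000g and analysed by reversed-phase HPLC-UV.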

Plasma [9] = experiment: Drug level in C57Bl6 mouse plasma assessed as 3-(5-carboxypentanoyl)-1-(2-hydroxy-3-(4-octylphenoxy)propyl)-1H-indole-5-carboxylic acid at 100 mg/kg, po after 2 hrs by HPLC analysis; assay type: ADME, organism-based; set-up: dose 100 mg/kg, route oral; details: in vivo; summary of the method: as §1
[10] = Drug level in C57Bl6 mouse intestine assessed per gut at 100 mg/kg, po after 2 hrs by HPLC analysis; assay type: ADME, organism-based; set-up: dose 100 mg/kg, route oral; details: read-out: Drug uptake
Summary of the method: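 Whole intestines were taken from C57Bl6 mice (n = 3) 2 h after 100 mg/kg oral gavage in 1% methylcellulose. Each was minced, homogenized at 0 °C in pH 7.4 PBS and extracted with acetonitrile. Pellet washes with PBS/acetonitrile 1:1 were pooled, made up to volume, centrifuged and filtered. Parent and alcohol metabolite per whole gut were quantified by reversed-phase HPLC-UV.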

Intestine [11] = experiment: Drug level in C57Bl6 mouse intestine assessed as 3-(5-carboxypentanoyl)-1-(2-hydroxy-3-(4-octylphenoxy)propyl)-1H-indole-5-carboxylic acid per gut at 100 mg/kg, po after 2 hrs by HPLC analysis; assay type: ADME, organism-based; set-up: dose 100 mg/kg, route oral; details: in vivo
Summary of the method: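 Whole intestine removed 2 h after a single 100 mg/kg gavage (1% methylcellulose suspension) in C57Bl6 mice (n = 3). Tissue minced and homogenised in PBS pH 7.4 at 0 °C, then extracted with acetonitrile with repeated PBS/acetonitrile 1:1 washes, spun 2000g at 4 °C. Pooled extract made up to volume and analysed by reversed-phase HPLC-UV. Amount per gut, mean ± SD.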

[12] = Drug level in C57Bl6 mouse bile assessed as 3-(5-carboxypentanoyl)-1-(2-hydroxy-3-(4-octylphenoxy)propyl)-1H-indole-5-carboxylic acid at 100 mg/kg, po after 2 hrs by HPLC analysis; assay type: ADME, organism-based; set-up: dose 100 mg/kg, route oral; details: in vivo
[13] = Drug level in C57Bl6 mouse bile assessed as 3-(5-carboxypentanoyl)-1-(2-hydroxy-3-(4-octylphenoxy)propyl)-1H-indole-5-carboxylic acid at 100 mg/kg, po after 2 hrs by HPLC analysis in presence of Helix pomatia beta-glucuronidase HP2; assay type: ADME, organism-based; set-up: dose 100 mg/kg, route oral; details: in vivo
Summary of the method: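 C57Bl6 mice (n = 3) were gavaged once with 100 mg/kg suspended in 1% aqueous methylcellulose, and bile was taken at 2 h. Bile in PBS pH 5.5 was treated with Helix pomatia β-glucuronidase HP-2 at 60 °C for 1 h to cleave glucuronides. Acetonitrile was then added, samples were left 5 min, spun 2000g for 15 min, and analysed by reversed-phase HPLC-UV. Mean ± SD.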

[14] = Drug level in rat plasma at 100 mg/kg, po after 4 hrs by HPLC analysis; assay type: ADME, organism-based; set-up: dose 100 mg/kg, route oral
[15] = Drug level in C57Bl6 mouse plasma at 10 mg/kg, po after 1 hr by HPLC analysis; assay type: ADME, organism-based; set-up: dose 10 mg/kg, route oral
[16] = Drug level in C57Bl6 mouse plasma at 10 mg/kg, po after 2 hrs by HPLC analysis; assay type: ADME, organism-based; set-up: dose 10 mg/kg, route oral

SMILES	remaining at 0.5 h [5] [%]	logP [6]	further results
CC(C)C(=O)c1cn(CC(=O)COc2ccc(Oc3ccccc3)cc2)c2ccc(C(=O)O)cc12	–	–	Drug uptake (Intestine [1]): 404 µg; concentration at 1 h [2]: < 5000 ng/mL; Drug uptake (Intestine [3]): 875 µg; concentration at 2 h [4]: < 1000 ng/mL
CCCCCCCCc1ccc(OCC(=O)Cn2cc(-c3nc(C)no3)c3cc(C(=O)O)ccc32)cc1	81	6.3	–
CCCCCCCCc1ccc(OCC(=O)Cn2cc(C(=O)CCC)c3cc(C(=O)O)ccc32)cc1	–	6.7	–
CCCCCCCCc1ccc(OCC(=O)Cn2cc(C(=O)CCCCC)c3cc(C(=O)O)ccc32)cc1	–	> 7	–
CCCCCCCCc1ccc(OCC(=O)Cn2cc(C(=O)C(C)(C)C)c3cc(C(=O)O)ccc32)cc1	93	> 7	–
CCCCCCCCc1ccc(OCC(=O)Cn2cc(C(=O)c3ccccc3)c3cc(C(=O)O)ccc32)cc1	95	6.9	–
CCCCCCCCc1ccc(OCC(=O)Cn2cc(CC)c3cc(C(=O)O)ccc32)cc1	84	> 7	–
CCCCCCCCc1ccc(OCC(=O)Cn2cc(CCCC)c3cc(C(=O)O)ccc32)cc1	82	> 7	–
CCCCCCCCc1ccc(OCC(=O)Cn2cc(CCCCCC)c3cc(C(=O)O)ccc32)cc1	94	> 7	–
CCCCCCCCc1ccc(OCC(=O)Cn2cc(C(=O)CCC(=O)O)c3cc(C(=O)O)ccc32)cc1	–	5.1	–
CCCCCCCCc1ccc(OCC(=O)Cn2cc(C(=O)CCCC(=O)O)c3cc(C(=O)O)ccc32)cc1	95	5.2	–
CCCCCCCCc1ccc(OCC(=O)Cn2cc(C(=O)CCCCC(=O)O)c3cc(C(=O)O)ccc32)cc1	–	5.3	Cp (Plasma [7]): < 100 ng/mL; concentration at 2 h [8]: 6000 ng/mL; Cp (Plasma [9]): < 100 ng/mL; concentration at 1 h [2]: < 200 ng/mL; concentration at 2 h [10]: 870000 ng/mL; concentration at 2 h [4]: < 200 ng/mL
CCCCCCCCc1ccc(OCC(=O)Cn2cc(C(=O)c3cccc(C(=O)O)c3)c3cc(C(=O)O)ccc32)cc1	87	5.7	–
CCCCCCCCc1ccc(OCC(=O)Cn2cc(C(=O)c3ccc(C(=O)O)cc3)c3cc(C(=O)O)ccc32)cc1	87	5.6	–
CCCCCCCCc1ccc(OCC(=O)Cn2cc(C(=O)C(F)(F)F)c3cc(C(=O)O)ccc32)cc1	87	> 7	–
O=C(O)CCCCC(=O)c1cn(CC(=O)COc2ccc(Oc3ccccc3)cc2)c2ccc(C(=O)O)cc12	24	2.1	–
Cc1noc(-c2cn(CC(=O)COc3ccc(Oc4ccccc4)cc3)c3ccc(C(=O)O)cc23)n1	8	3.1	–
CCCCCCCCc1ccc(OCC(O)Cn2cc(C(=O)CCCCC(=O)O)c3cc(C(=O)O)ccc32)cc1 (centres undefined)	–	–	Drug uptake (Intestine [11]): 14 µg/mL; Drug uptake [12]: < 1 µg/mL; Drug uptake [13]: 33 µg/mL
CCCCCCCCCCCC(=O)c1c(C(=O)O)n(CCOc2ccc(CC(=O)O)cc2)c2ccccc12	–	–	concentration at 4 h [14]: 100000 ng/mL
COc1ccc2c(c1)c(CC(=O)O)c(C)n2C(=O)c1ccc(Cl)cc1 [INDOMETHACIN]	–	–	concentration at 1 h [15]: 42000 ng/mL; concentration at 2 h [16]: 34000 ng/mL
